Calls of active or inactive are those of the source. No cut-off for these calls is given here.
What was measured:
MM1.S [1] = assay: Synergistic activity against human MM.1S cells assessed as combination index […] in presence of 2.5 uM GSK126 […] at 0.5 uM incubated for 48 hrs by MTT assay; format: functional
Summary of the method: (§1)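 Cells were exposed to the EZH2/EZH1 inhibitor (UNC1999 or GSK126) for 72 h in total, with the Akt inhibitor added for the last 48 h. Viability was read by MTS assay relative to untreated control cells, in triplicate. The combination index for each dose pair came from isobologram analysis.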

OPM-2/BTZ [2] = assay: Upregulation of EZH1 mRNA expression in human OPM-2/BTZ cells at 0.03 to 3 micromol/L after 6 to 48 hrs by qRT-PCR analysis; conditions: dose 0.03-3 µmol/L, time 6-48 hrs
NCI-H929 [3] = assay: Downregulation of EZH2 protein expression in human NCI-H929 cells at 0.3 to 5 micromol/L for 6 to 48 hrs by Western blot analysis; format: functional, cell-based; conditions: dose 0.3-5 µmol/L, time 6-48 hrs
Summary of the method: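 MM.1S and H929 cells exposed to TAS-117 at the indicated doses for 48 h, or to 5 μmol/L for the indicated times. Immunoblot with GAPDH, Akt and H3 as loading controls; EZH2 quantified relative to GAPDH.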

MM1.S [4] = assay: Downregulation of E2F2 mRNA expression in human MM1.S cells incubated at 0.3 to 3 micromol/L for 24 hrs by qRT-PCR analysis; format: functional, cell-based; conditions: dose 0.3-3 µmol/L
Summary of the method: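 MM.1S and H929 cells given TAS-117 at the indicated doses for 24 h. mRNA measured by RT-qPCR, fold change after normalization to GAPDH; SD of triplicates; significance versus untreated control.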

OPM-2 [5] = assay: Synergistic activity against human OPM-2 cells assessed as combination index preincubated in presence of 1.25 uM GSK126 for 72 hrs followed by compound addition at 2.5 uM incubated for 48 hrs by MTT assay; format: functional
MM1.S [6] = assay: Downregulation of H3K27me3 levels in human MM1.S cells […] at 0.3 micromol/L after 48 hrs by Western blot analysis relative to control; format: functional, cell-based; conditions: dose 0.3 µmol/L
Summary of the method: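 MM.1S cells transduced with lentiviral shRNA against EZH1 or luciferase, then treated with TAS-117 at the indicated doses for 48 h. H3K27me3 immunoblot with H3 as loading control.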

NCI-H929 [7] = assay: Cytotoxicity against human NCI-H929 cells transduced with EZH1 assessed as enhanced sensitivity at 0.156 to 2.5 micromol/L 48 hrs by MTS assay; format: functional, cell-based; conditions: dose 0.156-2.5 µmol/L
Summary of the method: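 MM.1S or H929 cells transduced with lentiviral shRNA against EZH1 or against luciferase (shLuc control), then given TAS-117 at the indicated doses for 48 h. Viability by MTS relative to untreated control; mean ± SD of triplicates; compared with shLuc.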

MM1.S [8] = assay: Synergistic activity against human MM.1S cells assessed as combination index […] in presence of 1.25 uM UNC1999 […] at 0.25 uM incubated for 48 hrs by MTT assay; format: functional; summary of the method: as §1
NCI-H929 [9] = assay: Upregulation of FOXO3 […] expression in human NCI-H929 cells assessed as enhanced nuclear accumulation at 1 micromol/L after 24 hrs by immunofluorescence staining; format: functional, cell-based; conditions: dose 1.0 µmol/L
MM1.S [10] = assay: Induction of apoptosis in human MM1.S cells assessed as early apoptotic cells preincubated in presence of 5 micromol/L UNC1999 for 48 hrs followed by compound addition at 2 micromol/L incubated for 12 hrs by annexin V/PI staining based flow cytometry (reference value: 8.03%); format: functional; conditions: dose 2 µmol/L, at 2 µM
MM1.S [11] = assay: Downregulation of EZH2 mRNA expression in human MM1.S cells in presence of 5 micromol/L UNC1999 for 72 hrs followed by compound addition at 2 micromol/L incubated for 24 hrs by qRT-PCR analysis; conditions: dose 2.0 µmol/L
MM1.S [12] = assay: Synergistic activity against human MM.1S cells assessed as combination index […] at 0.125 uM incubated for 48 hrs MTT assay; format: functional; summary of the method: as §1
MM1.S [13] = assay: Synergistic activity against human MM.1S cells assessed as combination index preincubated in presence of 1.25 uM GSK126 […] at 0.25 uM incubated for 48 hrs by […]; format: functional; summary of the method: as §1
MM1.S [14] = assay: Upregulation of EZH1 protein expression in human MM1.S cells at 0.03 to 3 micromol/L after 48 hrs by Western blot analysis; format: functional, cell-based; conditions: dose 0.03-3 µmol/L
Summary of the method: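 MM.1S and H929 cells were treated with graded TAS-117 for 48 h. EZH1 was detected by immunoblot and quantified relative to the GAPDH loading control.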

OPM-2/BTZ [15] = assay: Synergistic activity against human OPM-2/BTZ cells assessed as combination index preincubated in presence of 1.25 uM GSK126 for 72 hrs followed by compound addition at 2 uM incubated for 48 hrs by MTT assay; format: functional
OPM-2 [16] = assay: Synergistic activity against human OPM-2 cells assessed as combination index preincubated in presence of 2.5 uM UNC1999 for 72 hrs followed by compound addition at 2.5 uM incubated for 48 hrs by MTT assay; format: functional
NCI-H929 [17] = assay: Induction of apoptosis in human NCI-H929 cells assessed as necrotic cells preincubated in presence of 5 micromol/L UNC1999 for 48 hrs followed by compound addition at 2 micromol/L incubated for 12 hrs by annexin V/PI staining based flow cytometry (reference value: 2.61%); format: functional; conditions: dose 2 µmol/L, at 2 µM
OPM-2/BTZ [18] = assay: Downregulation of E2F1 protein expression in human OPM-2/BTZ cells incubated at 0.3 to 3 micromol/L for 48 hrs by Western blot analysis; format: functional, cell-based; conditions: dose 0.3-3 µmol/L
[19] = target: Serine/threonine-protein kinase AKT (Homo sapiens) (UniProt P31751+Q9Y243+P31749); assay: Inhibition of Akt phosphorylation in human OPM-2/BTZ cells after 48 hrs at 0.3 to 2 micromol/L for 48 hrs by Western blot analysis; format: cell-based; conditions: dose 0.3-2 µmol/L
MM1.S [20] = assay: Induction of apoptosis in human MM1.S cells assessed as live cells at 2 micromol/L incubated for 12 hrs by annexin V/PI staining based flow cytometry (reference value: 88.2%); format: functional; conditions: dose 2 µmol/L, at 2 µM
OPM-2 [21] = assay: Synergistic activity against human OPM-2 cells assessed as combination index preincubated in presence of 2.5 uM GSK126 for 72 hrs followed by compound addition at 2.5 uM incubated for 48 hrs by MTT assay; format: functional
OPM-2/BTZ [22] = assay: Synergistic activity against human OPM-2/BTZ cells assessed as combination index preincubated in presence of 2.5 uM UNC1999 for 72 hrs followed by compound addition at 0.5 uM incubated for 48 hrs by MTT assay; format: functional
MM1.S [23] = assay: Downregulation of EZH2 mRNA expression in human MM1.S cells transduced with EZH1 at 0.3 micromol/L after 24 hrs by qRT-PCR analysis; format: functional, cell-based; conditions: dose 0.3 µmol/L
Summary of the method: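 EZH1-shRNA or shLuc lentivirus-transduced MM.1S cells treated with TAS-117 at the indicated doses for 24 h. EZH2 mRNA by RT-qPCR, fold change normalized to GAPDH.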

OPM-2 [24] = assay: Effects on EZH2 mRNA expression in human OPM-2 cells at 3 micromol/L incubated for last 24 hrs by qRT-PCR analysis; format: functional, cell-based; conditions: dose 3.0 µmol/L

Sequence of Serine/threonine-protein kinase AKT (Homo sapiens) (P31749 whole entry, looked up): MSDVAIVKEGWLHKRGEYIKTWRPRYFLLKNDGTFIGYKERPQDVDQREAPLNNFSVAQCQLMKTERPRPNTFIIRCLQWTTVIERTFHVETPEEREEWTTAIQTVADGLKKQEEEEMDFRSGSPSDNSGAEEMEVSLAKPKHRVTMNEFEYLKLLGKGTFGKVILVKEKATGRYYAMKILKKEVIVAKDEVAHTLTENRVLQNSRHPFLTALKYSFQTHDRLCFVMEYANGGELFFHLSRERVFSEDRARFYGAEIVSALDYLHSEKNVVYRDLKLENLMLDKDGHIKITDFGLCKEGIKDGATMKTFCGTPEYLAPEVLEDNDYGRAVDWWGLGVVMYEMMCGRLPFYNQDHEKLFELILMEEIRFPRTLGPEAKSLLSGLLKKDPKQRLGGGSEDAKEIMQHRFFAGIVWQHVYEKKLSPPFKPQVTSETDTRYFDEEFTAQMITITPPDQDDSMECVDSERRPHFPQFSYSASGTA
Sequence of Serine/threonine-protein kinase AKT (Homo sapiens) (P31751 whole entry, looked up): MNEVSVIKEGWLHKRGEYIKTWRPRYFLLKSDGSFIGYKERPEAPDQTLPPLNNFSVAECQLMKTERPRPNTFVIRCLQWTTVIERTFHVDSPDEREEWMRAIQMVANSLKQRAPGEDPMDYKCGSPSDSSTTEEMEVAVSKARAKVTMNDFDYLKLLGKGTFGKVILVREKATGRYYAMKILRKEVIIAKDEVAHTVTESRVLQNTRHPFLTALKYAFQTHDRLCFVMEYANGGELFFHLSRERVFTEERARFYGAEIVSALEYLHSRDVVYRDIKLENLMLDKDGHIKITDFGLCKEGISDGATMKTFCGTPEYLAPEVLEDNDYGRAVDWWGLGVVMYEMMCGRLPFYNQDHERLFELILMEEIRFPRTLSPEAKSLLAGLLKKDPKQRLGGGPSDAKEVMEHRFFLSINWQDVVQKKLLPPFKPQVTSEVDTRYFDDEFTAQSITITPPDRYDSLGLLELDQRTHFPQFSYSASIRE
Sequence of Serine/threonine-protein kinase AKT (Homo sapiens) (Q9Y243 whole entry, looked up): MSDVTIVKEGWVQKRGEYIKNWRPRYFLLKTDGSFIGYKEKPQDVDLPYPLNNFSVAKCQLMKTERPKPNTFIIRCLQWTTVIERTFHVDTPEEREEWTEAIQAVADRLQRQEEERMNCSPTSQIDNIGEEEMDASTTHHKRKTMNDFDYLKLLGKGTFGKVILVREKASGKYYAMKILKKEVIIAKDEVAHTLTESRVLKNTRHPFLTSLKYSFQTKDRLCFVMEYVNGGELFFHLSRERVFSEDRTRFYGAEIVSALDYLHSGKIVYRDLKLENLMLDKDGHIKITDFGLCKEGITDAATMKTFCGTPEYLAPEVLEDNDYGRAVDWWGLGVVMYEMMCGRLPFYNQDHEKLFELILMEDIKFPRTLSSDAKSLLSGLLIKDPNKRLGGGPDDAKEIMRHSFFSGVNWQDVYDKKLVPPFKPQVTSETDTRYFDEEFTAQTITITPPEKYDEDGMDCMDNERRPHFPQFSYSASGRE

Question: What does the source list for C[C@]1(O)C[C@@](N)(c2ccc(-c3nc4n(c3-c3ccccc3)COc3ccncc3-4)cc2)C1 [PIFUSERTIB]?
Answer: CI (MM1.S [1]): 0.619; Activity (OPM-2/BTZ [2]): Dose-Dependent Effect; Activity (NCI-H929 [3]): Active; Activity (MM1.S [4]): Active; CI (OPM-2 [5]): 2.465; Activity (MM1.S [6]): Active; Activity (NCI-H929 [7]): Active; CI (MM1.S [8]): 0.251; Activity (NCI-H929 [9]): Active; Activity (MM1.S [10]): 40.7%; Activity (MM1.S [11]): Active; CI (MM1.S [12]): 0.253; CI (MM1.S [13]): 0.954; Activity (MM1.S [14]): Active; CI (OPM-2/BTZ [15]): 0.203; CI (OPM-2 [16]): 2.79; Activity (NCI-H929 [17]): 2.15%; Activity (OPM-2/BTZ [18]): Active; inhibition [19]: Active; Activity (MM1.S [20]): 85.7%; CI (OPM-2 [21]): 2.563; CI (OPM-2/BTZ [22]): 0.499; Activity (MM1.S [23]): Active; Activity (OPM-2 [24]): inactive

Reference: ChEMBL document CHEMBL5647697, “Akt inhibition synergizes with polycomb repressive complex 2 inhibition in the treatment of multiple myeloma” (2019)
